For 30 molecules, inhibition and IC50 results are on record in ChEMBL document CHEMBL4706687, “Synthesis and Pharmacological Evaluation of Novel Non-nucleotide Purine Derivatives as P2X7 Antagonists for the Treatment of Neuroinflammation” (J Med Chem, 2021).

For assay [1], the target named is T1, P2X purinoceptor 7 (Homo sapiens) (UniProt Q99572).
T1 sequence (whole entry): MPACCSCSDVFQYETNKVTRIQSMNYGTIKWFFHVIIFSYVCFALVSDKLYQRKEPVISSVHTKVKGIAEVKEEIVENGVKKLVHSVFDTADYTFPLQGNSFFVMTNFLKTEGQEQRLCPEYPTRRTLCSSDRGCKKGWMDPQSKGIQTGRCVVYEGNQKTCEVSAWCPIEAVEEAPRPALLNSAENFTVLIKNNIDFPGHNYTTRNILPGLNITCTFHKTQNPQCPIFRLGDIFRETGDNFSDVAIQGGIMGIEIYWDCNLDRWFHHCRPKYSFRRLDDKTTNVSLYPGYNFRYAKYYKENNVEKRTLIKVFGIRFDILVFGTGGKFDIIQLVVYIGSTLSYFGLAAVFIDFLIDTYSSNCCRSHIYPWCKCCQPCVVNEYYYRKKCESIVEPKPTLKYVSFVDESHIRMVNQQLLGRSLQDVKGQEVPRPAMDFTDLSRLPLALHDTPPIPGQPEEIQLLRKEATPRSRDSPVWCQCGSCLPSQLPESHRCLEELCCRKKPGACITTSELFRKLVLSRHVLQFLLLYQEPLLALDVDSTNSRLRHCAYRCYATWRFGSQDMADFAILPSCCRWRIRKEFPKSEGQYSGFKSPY
In words: Antagonist activity at human P2X7 receptor expressed in Xenopus laevis oocytes assessed as reduction in ATP-induced channel currents at 100 uM by TEVC electrophysiology assay relative to control. The note with it: Oocyte. Type of assay: cell-based. In outline: (§1)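 Oocytes injected with 50 nL His-tagged hP2X7 cRNA (0.5 mg/mL), kept 1–2 days at 16–18 °C. Recorded in low divalent-cation solution (90 mM NaCl, 0.5 mM CaCl₂, 5 mM HEPES) at −70 mV. ATP 300 μM for 2 s after 3 min static compound incubation. Current normalized to control amplitude. Triplicates from three oocytes, two frogs.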

For assay [2], the target named is T1, P2X purinoceptor 7 (Homo sapiens). In words: Antagonist activity at human P2X7 receptor expressed in HEK293 cells assessed as reduction in benzoyl-ATP-induced YO-PRO-1 dye uptake at 10 uM pre-incubated for 20 mins before YO-PRO-1 addition and measured after 25 mins by fluorescence plate reader analysis relative to control. The note with it: time 45.0 min. Type of assay: cell-based. The method, boiled down: (§2)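 Stably transfected hP2X7-HEK293 cells, 48 h after seeding, in Mg²⁺-free Krebs-HEPES (0.2 mM CaCl₂, pH 7.4). Compound preincubation 20 min, then YO-PRO-1 2 μM, then BzATP 30 μM. Fluorescence at 485/520 nm read for 25 min. Each well normalized to Fmax (0.5% Triton X-100) and Fmin (2 M MnCl₂): F = (Fx − F0)/(Fmax − Fmin). Triplicates from three cultures. IC50 is the concentration halving BzATP-induced uptake.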

A further assay has as its target T2, P2X purinoceptor 7 (Homo sapiens, UniProt Q99572).
T2 sequence (Q99572 whole entry): T1 sequence (whole entry)
In words: Antagonist activity at human P2X7 receptor expressed in HEK293 cells assessed as reduction in benzoyl-ATP-induced YO-PRO-1 dye uptake pre-incubated for 20 mins before YO-PRO-1 addition and measured after 25 mins by fluorescence plate reader analysis relative to control. Type of assay: cell-based. The method, boiled down: as §2

Assay [3] has as its target T1, P2X purinoceptor 7 (Homo sapiens). Description: Antagonist activity at human P2X7 receptor expressed in HEK293 cells assessed as reduction in benzoyl-ATP-induced intracellular Ca2+ level by Fura-2 dye based fluorescence assay. Type of assay: cell-based. The note with it: filed as antagonist. In outline: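 hP2X7-HEK293 cells 24–48 h after seeding, loaded with Fura-2-AM 8 μM for 1 h, then washed in Mg²⁺-free Tyrode (2 mM CaCl₂, pH 7.4) for 15–30 min with compound present. Excitation 340/380 nm, emission 520 nm. Basal recording, then BzATP injected (100 μM final). [Ca²⁺]c from Grynkiewicz equation. Blockade as percent of BzATP peak in Tyrode-only wells; triplicates.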

Another assay concerns Peritoneal macrophage. In words: Inhibition of Il-1beta production in LPS-stimulated C57BL/6 mouse peritoneal macrophages pre-incubated for 15 mins followed by ATP addition for 30 mins by ELISA method. Type of assay: functional, tissue-based. The note with it: time 45.0 min. In outline:
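Thioglycolate-elicited peritoneal macrophages from 6–8-week male C57BL/6 mice, 3 × 10⁵ cells/well. Primed 4 h with LPS 1 μg/mL (E. coli 026:B6), then serum-free DMEM with compound for 15 min, then ATP for 30 min. Supernatant IL-1β measured by ELISA, expressed as percent of ATP-only control. Triplicates from three mice.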

Assay [4] concerns the target T1, P2X purinoceptor 7 (Homo sapiens). Description: Antagonist activity at human P2X7 receptor expressed in Xenopus laevis oocytes assessed as reduction in ATP-induced channel currents at 1 uM by TEVC electrophysiology assay relative to control. Format: cell-based. Particulars: Oocyte, filed as antagonist. The method, boiled down:
as §1

Assay [5] has the same target. In words: Antagonist activity at human P2X7 receptor expressed in HEK293 cells assessed as reduction in benzoyl-ATP-induced YO-PRO-1 dye uptake at 1 uM pre-incubated for 20 mins before YO-PRO-1 addition and measured after 25 mins by fluorescence plate reader analysis relative to control. Type of assay: cell-based. The note with it: filed as antagonist, time 45.0 min. In outline: as §2

Active and inactive are the calls of the source. The rule behind the calls is not given here.

Broadly, the inhibition is the drop in the measured response relative to a control, in per cent. In the case of `CNc1nc(Cl)nc2c1ncn2CC(=O)c1ccc(Cl)cc1Cl`, the inhibition in assay [1] stood at 5%; in assay [2] it was 2%.
For `COc1ncnc2c1ncn2CC(=O)c1ccc(Cl)cc1Cl`, the inhibition in assay [1] came to 14%; in assay [2], 25%.
As to `Nc1nc(Cl)c2ncn(CC(=O)c3ccc(Cl)cc3Cl)c2n1`, the inhibition in assay [1] turned out to be 6%; in assay [2], 4%.
On to `Nc1nc(Cl)c2ncn(S(=O)(=O)c3ccccc3Cl)c2n1`, for which the inhibition result in assay [1] is “inactive”. Moreover, in assay [2], the inhibition amounted to 9%.
Taken in the same sequence, the figures for `Cn1c(=O)c2c(ncn2S(=O)(=O)c2ccc(Cl)cc2Cl)n(C)c1=O` were 9% and 7%.
Taken in the same sequence, the figures for `O=C(Cn1cnc2c(I)nc(Cl)nc21)c1ccc(Cl)cc1Cl` were 6% and 14%.
Regarding `Cn1c(=O)c2c(ncn2S(=O)(=O)c2ccc(F)cc2Cl)n(C)c1=O`, in assay [1], the inhibition result was “inactive”. Also, in assay [2], the inhibition turned out to be 20%.
A word on the IC50: it is the concentration needed to halve the response being measured. Regarding `O=C(Cn1cnc2c(Cl)nc(Cl)nc21)c1ccc(Cl)cc1Cl`, the inhibition came to 24% in assay [1] and 41% in assay [2] (filed as antagonist). The IC50 on P2X purinoceptor 7 stood at 13 µM.
Consider `O=C(Cn1cnc2c(-c3ccccc3)ncnc21)c1ccc(Cl)cc1Cl`, for which the inhibition in assay [1] amounted to 11%; in assay [2] (filed as antagonist), 62%. In addition, the IC50 on P2X purinoceptor 7 came out at 6 µM. Besides, the inhibition entry in assay [3] is “Active”.
Turning to `Cn1cnc2c1c(=O)n(CC(=O)c1ccc(Cl)cc1Cl)c(=O)n2C`, the inhibition in assay [1] was found to be 2%. The inhibition entry in assay [2] is “inactive”.
For the molecule `O=C(Cn1cnc2c(Cl)ncnc21)c1ccc(Cl)cc1`, the inhibition in assay [1] is 11%; in assay [2] (filed as antagonist), 55%. Further, the IC50 on P2X purinoceptor 7 amounted to 10 µM.
For the molecule `Cn1cnc2c1c(=O)n(C(=O)c1ccccc1Cl)c(=O)n2C`, the inhibition in assay [1] and in assay [2] was 5% in each case.
For `Cc1cc(F)ccc1S(=O)(=O)n1cnc2c1c(=O)n(C)c(=O)n2C`, the inhibition result in assay [1] is “inactive”. Besides, the inhibition in assay [2] was found to be 23%.
Regarding `Cn1c(=O)c2c(ncn2S(=O)(=O)c2ccc(C(F)(F)F)cc2Cl)n(C)c1=O`, the inhibition entry in assay [1] was “inactive”. Also, the inhibition in assay [2] turned out to be 5%.
Turning to `Cn1c(=O)c2c(ncn2S(=O)(=O)c2cc(Cl)ccc2Cl)n(C)c1=O`, the inhibition result in assay [1] is “inactive”. In addition, the inhibition in assay [2] came to 4%.
As for `Cn1c(=O)c2c(ncn2S(=O)(=O)c2ccccc2Cl)n(C)c1=O`, the results for the inhibition result (in the assay with Peritoneal macrophage; in assay [1]; in assay [2] (filed as antagonist)) were “Dose-dependent effect”, 28% and 52%, respectively. For the same molecule, the IC50 on P2X purinoceptor 7 was determined as 10 µM.
In the case of `CNc1nc(Cl)nc2c1ncn2S(=O)(=O)c1ccccc1Cl`, the inhibition in assay [1] was found to be 2%; in assay [2], 4%.
As for `O=C(Cn1cnc2c(Cl)nc(F)nc21)c1ccc(Cl)cc1Cl`, the inhibition in assay [1] is 24%; in assay [2], 27%.
Turning to `Cn1c(=O)c2c(ncn2S(=O)(=O)c2ccc(F)cc2)n(C)c1=O`, the inhibition entry in assay [1] is “inactive”. In addition, in assay [2], the inhibition came out at 10%.
Taken in the same sequence, the figures for `O=C(Cn1cnc2c(Cl)ncnc21)c1ccc(F)cc1` were 7% and 34%.
For `O=S(=O)(c1ccccc1Cl)n1cnc2c(Cl)ncnc21`, the inhibition is 9% in assay [1] and 17% in assay [2].
The corresponding values for `Cn1cnc2c(=O)n(Cc3ccccc3Cl)c(Cl)nc21` are 9% and 16%.
`O=C(NCC1(N2CCN(c3ccccc3)CC2)CCOCC1)c1cccnc1Sc1ccccc1`: the figures for the inhibition in assay [4] and in assay [5] were 49% and 56%, respectively.
Consider `Cn1c(=O)c2c(ncn2CC(=O)c2ccc(Cl)cc2Cl)n(C)c1=O`, for which the inhibition in assay [1] is 10%; in assay [2], 0%.
Take `O=C(CCn1cnc2c(Cl)ncnc21)c1ccc(Cl)cc1Cl`: the inhibition in assay [1] amounted to 6%; in assay [2], 19%.
For the molecule `O=S(=O)(c1ccccc1Cl)n1cnc2c(Cl)nc(Cl)nc21`, the inhibition came to 2% in assay [1] and 46% in assay [2] (filed as antagonist). The IC50 at P2X purinoceptor 7 came out at 10.2 µM.
In the case of `O=C(c1ccccc1Cl)n1cnc2c(Cl)ncnc21`, the inhibition in assay [1] stood at 5%; in assay [2], 7%.
Turning to `COc1ncnc2c1ncn2S(=O)(=O)c1ccccc1Cl`, the inhibition in assay [1] came out at 8%. The inhibition entry in assay [2] was “inactive”.
For `Cn1c(=O)c2c(ncn2S(=O)(=O)c2ccc(F)cc2F)n(C)c1=O`, the inhibition in assay [1] came to 1%; in assay [2], 7%.
`COc1ncnc2c1ncn2C(=O)c1ccccc1Cl`: the inhibition in assay [1] is 0%; in assay [2], 1%.
